pKi: −log10 of the molar value. Values after ≈ are worked out from the molar mass of the structure shown.

Experiment [1] concerns Francisella novicida. The experiment can be described thus: Ratio of LPC-011 MIC to compound MIC for Francisella novicida U 112 after 22 hrs by MTT assay. The class given is functional, Francisella tularensis subsp. novicida.
In experiment [2] the test system is Francisella novicida. The experiment can be described thus: Antimicrobial activity against Francisella novicida U 112 after 22 hrs by MTT assay. Conditions: Francisella tularensis, U 112, 22 h. The class given is functional, Francisella tularensis subsp. novicida. In short, it runs like this:
(§1)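 Broth microdilution in triplicate (modified NCCLS) in LB with 5% DMSO, using 2-fold compound series over 0.0005–1, 0.0025–5 or 0.024–50 µg/mL. Cells grown to OD600 0.6 were diluted 100-fold into the wells and incubated 22 h at 37 °C. A 1 mg/mL MTT solution was added for 3 h more at 37 °C. MIC = lowest concentration with no visible yellow-to-black colour change.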

A further experiment concerns Vibrio cholerae. Put plainly: Antimicrobial activity against Vibrio cholerae P4 after 22 hrs by MTT assay. Particulars: P4, 22 h. It counts as functional. In short, it runs like this: as §1
The next experiment relates to Klebsiella pneumoniae. The experiment can be described thus: Antimicrobial activity against Klebsiella pneumoniae 43816 after 22 hrs by MTT assay. The class given is functional. Conditions: Klebsiella pneumoniae, 43816, 22 h. The method, boiled down:
(§2)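 Broth microdilution (modified NCCLS) in 96-well plates, LB medium with 5% DMSO; 2-fold compound series spanning 0.0005–1, 0.0025–5 or 0.024–50 µg/mL. Cells grown to OD600 0.6, diluted 100-fold, added to wells; 22 h at 37 °C, then MTT (1 mg/mL) 3 h at 37 °C. MIC = lowest concentration with no visible colour change; triplicate.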

In a further experiment the test system is Salmonella typhimurium. Put plainly: Antimicrobial activity against Salmonella enterica typhimurium LT2 after 22 hrs by MTT assay. The class given is functional, Salmonella enterica subsp. enterica serovar Typhimurium. Conditions: LT2, 22 h. In short, it runs like this: as §2
Experiment [3] has as its system Escherichia coli. The experiment can be described thus: Antimicrobial activity against Escherichia coli W3110PA after 22 hrs by MTT assay. The class given is functional. The method, boiled down:
as §2

Experiment [4] has as its system Escherichia coli. The experiment can be described thus: Ratio of MIC for wild type Escherichia coli W3110 to MIC for Escherichia coli CMR300. It counts as functional.
The test system of a further experiment is Pseudomonas aeruginosa. The experiment can be described thus: Antimicrobial activity against Pseudomonas aeruginosa PAO1 after 22 hrs by MTT assay. The class given is functional. Conditions: PAO1, 22 h. In short, it runs like this: as §2
The test system of experiment [5] is Escherichia coli. The experiment can be described thus: Antimicrobial activity against Escherichia coli CMR300 after 22 hrs by MTT assay. The class given is functional. Conditions: CMR300, 22 h. In short, it runs like this: as §2
In experiment [6] the test system is Escherichia coli. The experiment can be described thus: Antimicrobial activity against wild type Escherichia coli W3110 after 22 hrs by MTT assay. The class given is functional. Conditions: W3110, 22 h. In short, it runs like this:
as §2

Experiment [7] concerns the target T1, UDP-3-O-acyl-N-acetylglucosamine deacetylase (Escherichia coli K-12) (UniProt P0A725).
T1 sequence (whole entry): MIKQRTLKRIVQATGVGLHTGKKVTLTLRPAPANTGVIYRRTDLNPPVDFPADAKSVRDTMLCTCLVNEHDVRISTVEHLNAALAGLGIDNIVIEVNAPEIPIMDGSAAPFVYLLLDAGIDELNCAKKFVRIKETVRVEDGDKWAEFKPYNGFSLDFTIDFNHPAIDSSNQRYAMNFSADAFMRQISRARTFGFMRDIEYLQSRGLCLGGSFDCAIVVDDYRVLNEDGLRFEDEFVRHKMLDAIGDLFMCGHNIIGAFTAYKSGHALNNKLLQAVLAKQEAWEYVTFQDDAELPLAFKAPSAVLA
Put plainly: Ratio of LPC-011 Ki to compound Ki for Escherichia coli LpxC enzyme.

Experiment [8] addresses T2, UDP-3-O-acyl-N-acetylglucosamine deacetylase (Escherichia coli K-12, UniProt P0A725).
T2 sequence (P0A725 whole entry): T1 sequence (whole entry)
The experiment can be described thus: Inhibition of Escherichia coli LpxC enzyme using UDP-3-O-[(R)-3-hydroxymyristoyl]-N-acetyl glucosamine and [gamma-32P] UDP-3-O-[(R)-3-hydroxymyristoyl]-N-acetylglucosamine as substrate after 1 to 4 hrs.

Experiment [9] in a line: Ratio of MIC for Pseudomonas aeruginosa PAO1 to MIC for Escherichia coli W3110PA. The class given is functional.

On to `C[C@](O)(c1ccc(O)cc1)[C@H](NC(=O)c1ccc(C#CC#Cc2ccc(N)cc2)cc1)C(=O)NO`, for which the Ratio was determined as 2 in the experiment with Francisella novicida [1] and 300 with Escherichia coli [4]. Further, the minimal inhibitory concentration (MIC) turned out to be 0.63 µg/mL (≈ 1.34 µM) against Francisella novicida [2]; 0.016 µg/mL (≈ 0.0341 µM) in the experiment on Vibrio cholerae; 0.16 µg/mL (≈ 0.341 µM) against Klebsiella pneumoniae; 0.05 µg/mL (≈ 0.106 µM) with Salmonella typhimurium; 0.5 µg/mL (≈ 1.06 µM) against Escherichia coli [3]; 0.7 µg/mL (≈ 1.49 µM) against Pseudomonas aeruginosa. For the same compound, the MIC was determined as 0.0001 µg/mL (≈ 0.000213 µM) against Escherichia coli [5] and 0.03 µg/mL (≈ 0.0639 µM) in the experiment on Escherichia coli [6]. The Ratio Ki in experiment [7] amounted to 1.6. Also, in [8], the pKi is 10.62.

On to `C[C@@H](O)[C@H](NC(=O)c1ccc(C#CC#Cc2ccc(N)cc2)cc1)C(=O)NO`, for which the minimum inhibitory concentration (MIC) in the experiment on Francisella novicida [2] was found to be 2.5 µg/mL (≈ 6.62 µM); against Vibrio cholerae, 0.01 µg/mL (≈ 0.0265 µM); against Klebsiella pneumoniae, 0.13 µg/mL (≈ 0.344 µM); in the experiment on Salmonella typhimurium, 0.024 µg/mL (≈ 0.0636 µM); in the experiment on Escherichia coli [3], 0.32 µg/mL (≈ 0.848 µM); in the experiment on Pseudomonas aeruginosa, 0.32 µg/mL (≈ 0.848 µM). Besides, the minimal inhibitory concentration (MIC) stood at 0.001 µg/mL (≈ 0.00265 µM) with Escherichia coli [5] and 0.03 µg/mL (≈ 0.0795 µM) with Escherichia coli [6]. The Ratio with Escherichia coli [4] is reported as 30.

As to `C[C@](O)(c1c[nH]nn1)[C@H](NC(=O)c1ccc(C#CC#Cc2ccc(N)cc2)cc1)C(=O)NO`, the Ratio with Francisella novicida [1] worked out at 2. Further, the minimal inhibitory concentration (MIC) against Francisella novicida [2] is 1 µg/mL (≈ 2.25 µM); in the experiment with Vibrio cholerae, 0.03 µg/mL (≈ 0.0675 µM); against Klebsiella pneumoniae, 0.25 µg/mL (≈ 0.562 µM); in the experiment on Salmonella typhimurium, 0.1 µg/mL (≈ 0.225 µM); in the experiment on Escherichia coli [3] it was 0.5 µg/mL (≈ 1.12 µM); with Pseudomonas aeruginosa, 0.5 µg/mL (≈ 1.12 µM). Besides, the minimal inhibitory concentration (MIC) with Escherichia coli [5] turned out to be 0.004 µg/mL (≈ 0.009 µM); in the experiment on Escherichia coli [6], 0.06 µg/mL (≈ 0.135 µM). Also, the Ratio Ki in experiment [7] amounted to 1.6. The pKi in experiment [8] is 10.62.

For the compound `Nc1ccc(C#CC#Cc2ccc(C(=O)N[C@@H](Cc3c[nH]c4ccccc34)C(=O)NO)cc2)cc1`, the minimum inhibitory concentration (MIC) with Escherichia coli [3] was greater than 50 µg/mL; with Pseudomonas aeruginosa it was greater than 50 µg/mL; with Escherichia coli [5] it was 0.06 µg/mL (≈ 0.13 µM); in the experiment on Escherichia coli [6] it was 12.5 µg/mL (≈ 27 µM). In the experiment with Escherichia coli [4], the Ratio was 208.

For the compound `Nc1ccc(C#CC#Cc2ccc(C(=O)N[C@H](C(=O)NO)[C@H](O)c3ccc(O)cc3)cc2)cc1`, the minimal inhibitory concentration (MIC) is greater than 50 µg/mL against Escherichia coli [3], greater than 50 µg/mL in the experiment on Pseudomonas aeruginosa, 0.15 µg/mL (≈ 0.329 µM) against Escherichia coli [5] and 50 µg/mL (≈ 110 µM) against Escherichia coli [6]. Also, the Ratio in the experiment with Escherichia coli [4] is 333.

For `C[C@@H](O)[C@H](NC(=O)c1ccc(C#Cc2ccc(CN3CCOCC3)cc2)cc1)C(=O)NO`, the minimum inhibitory concentration (MIC) against Francisella novicida [2] is 3.1 µg/mL (≈ 7.09 µM); against Vibrio cholerae, 0.16 µg/mL (≈ 0.366 µM); against Klebsiella pneumoniae it was 0.64 µg/mL (≈ 1.46 µM); in the experiment with Salmonella typhimurium it was 0.16 µg/mL (≈ 0.366 µM); against Escherichia coli [3] it was 1.3 µg/mL (≈ 2.97 µM); against Pseudomonas aeruginosa it was 1.6 µg/mL (≈ 3.66 µM). Besides, the minimal inhibitory concentration (MIC) with Escherichia coli [5] is 0.01 µg/mL (≈ 0.0229 µM); against Escherichia coli [6], 0.2 µg/mL (≈ 0.457 µM).

For `Nc1ccc(C#CC#Cc2ccc(C(=O)N[C@@H](Cc3c[nH]cn3)C(=O)NO)cc2)cc1`, the MIC with Escherichia coli [3] is 6.3 µg/mL (≈ 15.2 µM); with Pseudomonas aeruginosa it was 6.3 µg/mL (≈ 15.2 µM); in the experiment with Escherichia coli [5], 0.02 µg/mL (≈ 0.0484 µM); in the experiment on Escherichia coli [6], 0.4 µg/mL (≈ 0.967 µM). Besides, the Ratio with Escherichia coli [4] turned out to be 20.

As to `Nc1ccc(C#CC#Cc2ccc(C(=O)N[C@@H](Cc3ccccc3)C(=O)NO)cc2)cc1`, the MIC in the experiment with Escherichia coli [3] is greater than 50 µg/mL; against Pseudomonas aeruginosa, greater than 50 µg/mL; in the experiment on Escherichia coli [5], 0.014 µg/mL (≈ 0.0331 µM); against Escherichia coli [6] it was 6.3 µg/mL (≈ 14.9 µM). Moreover, the Ratio in the experiment with Escherichia coli [4] is listed as 450.

Regarding `Nc1ccc(C#CC#Cc2ccc(C(=O)N[C@@H](Cc3ccc(O)cc3)C(=O)NO)cc2)cc1`, the values for the Ratio (in experiment [9]; in the experiment on Escherichia coli [4]) were 3 and 80, respectively. For the same compound, the minimal inhibitory concentration (MIC) is 4.7 µg/mL (≈ 10.7 µM) in the experiment with Escherichia coli [3], 12.5 µg/mL (≈ 28.4 µM) with Pseudomonas aeruginosa, 0.01 µg/mL (≈ 0.0228 µM) in the experiment with Escherichia coli [5] and 0.8 µg/mL (≈ 1.82 µM) in the experiment with Escherichia coli [6].

With `C[C@@](O)(c1ccc(O)cc1)[C@H](NC(=O)c1ccc(C#CC#Cc2ccc(N)cc2)cc1)C(=O)NO`, the MIC against Escherichia coli [3] turned out to be 3.2 µg/mL (≈ 6.82 µM); against Pseudomonas aeruginosa, 5 µg/mL (≈ 10.6 µM); against Escherichia coli [5], 0.008 µg/mL (≈ 0.017 µM); in the experiment on Escherichia coli [6] it was 0.5 µg/mL (≈ 1.06 µM). Moreover, the Ratio in the experiment with Escherichia coli [4] worked out at 62.

On to `Nc1ccc(C#CC#Cc2ccc(C(=O)N[C@H](C(=O)NO)[C@@H](O)c3ccc(O)cc3)cc2)cc1`, for which the MIC with Escherichia coli [3] was found to be 0.9 µg/mL (≈ 1.98 µM); against Pseudomonas aeruginosa, 1 µg/mL (≈ 2.2 µM); with Escherichia coli [5], 0.003 µg/mL (≈ 0.00659 µM); against Escherichia coli [6], 0.13 µg/mL (≈ 0.285 µM). The Ratio in the experiment with Escherichia coli [4] is listed as 43.

Values taken from ChEMBL document CHEMBL2417424, “Synthesis, structure, and antibiotic activity of aryl-substituted LpxC inhibitors” (J Med Chem, 2013).
